Laboratory results as given in ChEMBL document CHEMBL1629416, “Developing dual functional allosteric modulators of GABA(A) receptors” (Bioorg Med Chem, 2010).
Several values for one entry are separate records, joined by “and”; a condition that tells them apart may be missing. Equal entries are not always repeated. Activity calls are given as the source filed them. The rule behind the calls is not given here.

How the values were obtained:
[1] = biological target: T1, GABA-A receptor; alpha-1/beta-2/gamma-2 (Homo sapiens) (UniProt P14867+P47870+P18507); experiment: Negative allosteric modulation of human alpha1beta2gamma2 GABA receptor expressed in Xenopus laevis oocytes at 1 uM; assay type: cell-based; details: Oocyte
[2] = biological target: T2, GABA-A receptor; alpha-3/beta-3/gamma-2 (Homo sapiens, UniProt P18507+P28472+P34903); experiment: Binding affinity to human alpha3beta3gamma2 GABA receptor expressed in Xenopus laevis oocytes; assay type: cell-based, Oocyte
T2 sequence (P18507 whole entry): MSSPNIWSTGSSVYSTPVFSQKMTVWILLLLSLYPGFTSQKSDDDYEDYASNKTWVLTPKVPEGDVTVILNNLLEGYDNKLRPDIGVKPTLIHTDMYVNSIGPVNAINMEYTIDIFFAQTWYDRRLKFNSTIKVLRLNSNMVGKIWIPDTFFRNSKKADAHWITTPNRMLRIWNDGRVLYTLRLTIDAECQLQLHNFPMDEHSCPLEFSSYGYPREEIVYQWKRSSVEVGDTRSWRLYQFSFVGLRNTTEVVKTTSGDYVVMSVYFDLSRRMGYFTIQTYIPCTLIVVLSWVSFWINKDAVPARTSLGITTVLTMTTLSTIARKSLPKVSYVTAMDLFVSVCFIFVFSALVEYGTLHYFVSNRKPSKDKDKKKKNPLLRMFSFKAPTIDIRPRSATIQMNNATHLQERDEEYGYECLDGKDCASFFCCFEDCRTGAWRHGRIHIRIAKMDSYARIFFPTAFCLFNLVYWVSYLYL
T2 sequence (P28472 whole entry): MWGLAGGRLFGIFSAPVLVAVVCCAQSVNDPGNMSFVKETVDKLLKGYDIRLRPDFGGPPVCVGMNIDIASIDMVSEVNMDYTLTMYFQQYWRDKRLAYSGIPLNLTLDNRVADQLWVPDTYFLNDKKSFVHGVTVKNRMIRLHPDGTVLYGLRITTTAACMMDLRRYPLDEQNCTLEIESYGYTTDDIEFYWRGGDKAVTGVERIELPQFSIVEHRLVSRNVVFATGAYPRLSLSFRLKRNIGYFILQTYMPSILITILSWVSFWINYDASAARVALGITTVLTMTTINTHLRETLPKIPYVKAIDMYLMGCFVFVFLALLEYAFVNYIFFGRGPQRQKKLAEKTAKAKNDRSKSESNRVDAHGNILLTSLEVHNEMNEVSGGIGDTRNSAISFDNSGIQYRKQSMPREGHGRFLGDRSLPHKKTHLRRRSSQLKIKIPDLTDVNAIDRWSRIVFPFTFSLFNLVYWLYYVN
T2 sequence (P34903 whole entry): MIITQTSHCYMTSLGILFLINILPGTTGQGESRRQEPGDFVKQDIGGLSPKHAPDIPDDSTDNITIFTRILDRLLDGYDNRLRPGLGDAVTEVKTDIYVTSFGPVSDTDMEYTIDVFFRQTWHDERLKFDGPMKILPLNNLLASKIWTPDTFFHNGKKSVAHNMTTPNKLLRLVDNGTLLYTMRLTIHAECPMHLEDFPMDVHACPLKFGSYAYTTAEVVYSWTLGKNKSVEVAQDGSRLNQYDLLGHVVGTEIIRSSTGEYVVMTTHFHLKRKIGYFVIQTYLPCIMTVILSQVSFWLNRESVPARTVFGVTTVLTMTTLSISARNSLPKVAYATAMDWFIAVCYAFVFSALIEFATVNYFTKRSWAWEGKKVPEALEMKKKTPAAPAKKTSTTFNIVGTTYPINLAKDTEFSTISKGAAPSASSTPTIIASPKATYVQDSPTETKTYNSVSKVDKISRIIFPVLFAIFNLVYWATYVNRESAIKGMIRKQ

[3] = biological target: T3, GABA-A receptor; alpha-2/beta-3/gamma-2 (Homo sapiens, UniProt P18507+P28472+P47869); experiment: Displacement of [3H]flunitrazepam from human alpha2beta3gamma2 GABA receptor in Sf9 membranes after 1 hr by liquid scintillation counting
T3 sequence (P18507 whole entry): T2 sequence (P18507 whole entry)
T3 sequence (P28472 whole entry): T2 sequence (P28472 whole entry)
T3 sequence (P47869 whole entry): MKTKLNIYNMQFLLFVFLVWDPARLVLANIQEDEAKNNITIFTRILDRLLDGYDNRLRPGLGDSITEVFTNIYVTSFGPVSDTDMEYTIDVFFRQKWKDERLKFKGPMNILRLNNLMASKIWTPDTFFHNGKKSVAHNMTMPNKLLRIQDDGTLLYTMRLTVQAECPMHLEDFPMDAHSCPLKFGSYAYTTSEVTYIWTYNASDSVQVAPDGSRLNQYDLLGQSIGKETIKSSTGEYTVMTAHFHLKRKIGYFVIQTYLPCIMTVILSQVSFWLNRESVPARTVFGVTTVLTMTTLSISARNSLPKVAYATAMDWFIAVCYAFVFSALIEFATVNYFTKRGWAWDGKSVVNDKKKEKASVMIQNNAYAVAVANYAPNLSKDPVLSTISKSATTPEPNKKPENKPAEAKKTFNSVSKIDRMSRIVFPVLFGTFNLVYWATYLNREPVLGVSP
How it was run: (§1)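 [3H]Flunitrazepam (3 nM) competition on recombinant Sf9 membranes co-expressing α, β and γ2 subunits. Compound incubated 1 h at 4 °C in 20 mM Tris–citrate, 200 mM NaCl, pH 7.8, with membrane protein.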

[4] = biological target: T4, GABA-A receptor; alpha-3/beta-3/gamma-2 (Homo sapiens) (UniProt P18507+P28472+P34903); experiment: Positive allosteric modulation of human alpha3beta3gamma2 GABA receptor expressed in Xenopus laevis oocytes at 1 uM; assay type: cell-based; details: Oocyte
How it was run: (§2)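 Two-electrode voltage clamp on oocytes expressing human α/β/γ2 subtypes, used 2–10 days after injection. […] Baseline was the mean of three GABA-alone pulses. Result is % modulation, mean ± SEM over individual oocytes.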

[5] = biological target: T5, GABA-A receptor; alpha-5/beta-3/gamma-2 (Homo sapiens, UniProt P18507+P28472+P31644); experiment: Binding affinity to human alpha5beta3gamma2 GABA receptor expressed in Xenopus laevis oocytes; assay type: cell-based, Oocyte
T5 sequence (P18507 whole entry): T2 sequence (P18507 whole entry)
T5 sequence (P28472 whole entry): T2 sequence (P28472 whole entry)
T5 sequence (P31644 whole entry): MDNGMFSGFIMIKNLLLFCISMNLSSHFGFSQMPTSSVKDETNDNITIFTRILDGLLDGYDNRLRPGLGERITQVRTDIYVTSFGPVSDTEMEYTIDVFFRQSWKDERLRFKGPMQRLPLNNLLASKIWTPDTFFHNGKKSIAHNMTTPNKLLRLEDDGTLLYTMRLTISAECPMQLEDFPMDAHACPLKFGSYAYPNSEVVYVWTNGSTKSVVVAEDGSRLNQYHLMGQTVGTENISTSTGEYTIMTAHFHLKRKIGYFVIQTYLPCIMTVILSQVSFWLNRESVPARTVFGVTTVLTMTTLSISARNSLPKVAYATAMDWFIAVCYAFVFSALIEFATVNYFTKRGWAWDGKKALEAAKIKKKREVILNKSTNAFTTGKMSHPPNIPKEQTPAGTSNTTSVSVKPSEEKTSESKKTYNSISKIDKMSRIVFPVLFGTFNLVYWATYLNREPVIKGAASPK

[6] = biological target: T3, GABA-A receptor; alpha-2/beta-3/gamma-2; experiment: Binding affinity to human alpha2beta3gamma2 GABA receptor expressed in Xenopus laevis oocytes; assay type: cell-based, Oocyte
[7] = biological target: T6, GABA-A receptor; alpha-5/beta-3/gamma-2 (Homo sapiens) (UniProt P18507+P28472+P31644); experiment: Negative allosteric modulation of human alpha5beta3gamma2 GABA receptor expressed in Xenopus laevis oocytes at 1 uM; assay type: cell-based; details: Oocyte; how it was run: as §2
[8] = biological target: T7, GABA-A receptor; alpha-2/beta-3/gamma-2 (Homo sapiens) (UniProt P18507+P28472+P47869); experiment: Positive allosteric modulation of human alpha2beta3gamma2 GABA receptor expressed in Xenopus laevis oocytes at 1 uM; assay type: cell-based; details: Oocyte; how it was run: as §2
[9] = biological target: T5, GABA-A receptor; alpha-5/beta-3/gamma-2; experiment: Displacement of [3H]flunitrazepam from human alpha5beta3gamma2 GABA receptor in Sf9 membranes after 1 hr by liquid scintillation counting; how it was run: as §1
[10] = biological target: T1, GABA-A receptor; alpha-1/beta-2/gamma-2 (Homo sapiens); experiment: Positive allosteric modulation of human alpha1beta2gamma2 GABA receptor expressed in Xenopus laevis oocytes at 1 uM; assay type: cell-based; details: Oocyte; how it was run: as §2
[11] = biological target: T1, GABA-A receptor; alpha-1/beta-2/gamma-2 (Homo sapiens); experiment: Effect on human alpha1beta2gamma2 GABA receptor expressed in Xenopus laevis oocytes at 10 uM; assay type: cell-based; details: Oocyte
[12] = biological target: T7, GABA-A receptor; alpha-2/beta-3/gamma-2 (Homo sapiens); experiment: Negative allosteric modulation of human alpha2beta3gamma2 GABA receptor expressed in Xenopus laevis oocytes at 1 uM; assay type: cell-based; details: Oocyte; how it was run: as §2
[13] = biological target: T4, GABA-A receptor; alpha-3/beta-3/gamma-2 (Homo sapiens); experiment: Negative allosteric modulation of human alpha3beta3gamma2 GABA receptor expressed in Xenopus laevis oocytes at 1 uM; assay type: cell-based; details: Oocyte
[14] = biological target: T8, GABA-A receptor; alpha-1/beta-2/gamma-2 (Homo sapiens, UniProt P14867+P18507+P47870); experiment: Binding affinity to human alpha1beta2gamma2 GABA receptor expressed in Xenopus laevis oocytes; assay type: cell-based, Oocyte
T8 sequence (P14867 whole entry): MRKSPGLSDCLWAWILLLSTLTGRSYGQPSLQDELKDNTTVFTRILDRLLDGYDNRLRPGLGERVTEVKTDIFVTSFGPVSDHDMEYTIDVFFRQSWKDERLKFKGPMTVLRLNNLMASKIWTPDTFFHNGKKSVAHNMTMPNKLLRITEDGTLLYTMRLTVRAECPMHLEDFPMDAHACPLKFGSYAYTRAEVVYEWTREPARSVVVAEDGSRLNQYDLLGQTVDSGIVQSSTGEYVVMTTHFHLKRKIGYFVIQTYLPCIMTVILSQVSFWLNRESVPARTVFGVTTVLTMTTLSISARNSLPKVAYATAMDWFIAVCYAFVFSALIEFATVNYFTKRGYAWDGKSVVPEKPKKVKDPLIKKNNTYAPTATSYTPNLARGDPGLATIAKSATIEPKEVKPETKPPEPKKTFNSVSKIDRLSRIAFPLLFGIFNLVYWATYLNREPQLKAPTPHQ
T8 sequence (P47870 whole entry): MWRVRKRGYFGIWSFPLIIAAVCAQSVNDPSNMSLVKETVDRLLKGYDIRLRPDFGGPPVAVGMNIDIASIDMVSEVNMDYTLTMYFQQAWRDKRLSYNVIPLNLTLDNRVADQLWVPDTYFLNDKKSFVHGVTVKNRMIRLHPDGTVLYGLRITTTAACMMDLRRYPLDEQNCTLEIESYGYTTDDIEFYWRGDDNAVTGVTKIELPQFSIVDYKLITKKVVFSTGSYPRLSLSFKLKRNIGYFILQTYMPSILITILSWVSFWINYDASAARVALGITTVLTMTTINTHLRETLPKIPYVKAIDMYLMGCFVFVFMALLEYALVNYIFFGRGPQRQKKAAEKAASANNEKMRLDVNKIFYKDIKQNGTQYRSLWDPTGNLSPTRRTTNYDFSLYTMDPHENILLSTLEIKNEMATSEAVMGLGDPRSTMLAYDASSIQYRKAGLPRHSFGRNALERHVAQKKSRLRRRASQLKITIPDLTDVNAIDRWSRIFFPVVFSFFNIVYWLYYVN
T8 sequence (P18507 whole entry): T2 sequence (P18507 whole entry)

[15] = biological target: T6, GABA-A receptor; alpha-5/beta-3/gamma-2 (Homo sapiens); experiment: Positive allosteric modulation of human alpha5beta3gamma2 GABA receptor expressed in Xenopus laevis oocytes at 1 uM; assay type: cell-based; details: Oocyte; how it was run: as §2

CCCNC(=O)c1nnc2c(-c3ncccn3)cccc2c1N
Activity [1]: 5% | EC50 [2]: 0.379 µM | Ki [3]: 0.38 µM | Activity [4]: 41% | EC50 [5]: 1.13 µM | EC50 [6]: 0.104 µM

CC1CN(C(=O)c2nnc3c(-c4ncccn4)cccc3c2N)C1
Activity [7]: 35% | Activity [8]: 14%

Nc1c2c(nc3c(-c4cncnc4)cccc13)CN(C1CCC1)C2=O
Activity [7]: 2% | Activity [8]: 18% | Ki [3]: 0.0015 µM | Ki [9]: 0.012 µM

Nc1c2c(nc3c(-c4ncccn4)cccc13)CN(C1CCC1)C2=O
EC50 [2]: 0.077 µM | Activity [7]: 46% and 32% | Activity [8]: 44% and 38% | Activity [10]: 1% | Ki [3]: 0.0083 µM | Activity [4]: 40% | Activity [11]: inactive | EC50 [5]: 0.206 µM | EC50 [6]: 0.034 µM | Ki [9]: 0.014 µM

CCc1c(C(=O)OC)ncc2[nH]c3cc(OC)c(OC)cc3c12
Activity [1]: 68% | EC50 [2]: 0.01 µM | Activity [7]: 69% | Activity [12]: 61% | EC50 [5]: 0.003 µM | Activity [13]: 58% | EC50 [14]: 0.009 µM | EC50 [6]: 0.014 µM

Nc1c(C(=O)N2CC(F)(F)C2)nnc2c(-c3ncccn3)c(F)ccc12
Activity [12]: 7% | Activity [15]: 13%

CC1CN(C(=O)c2nnc3c(-c4ncccn4)c(F)ccc3c2N)C1
Activity [8]: 18% | Activity [15]: 0%

Nc1c(C(=O)N2CCC2)nnc2c(-c3ncccn3)c(F)ccc12
Activity [8]: 8% | Activity [15]: 10%

Nc1c(C(=O)NC2CC2)nnc2c(-c3ncccn3)c(F)ccc12
Activity [8]: 39% | Activity [15]: 2%

Nc1c(C(=O)NC2CC2)nnc2c(-c3ncccn3)cccc12
Activity [7]: 5% | Activity [8]: 54%

CCCNC(=O)c1nnc2c(-c3cncc(C(=O)N4CCC4)c3)cccc2c1N
Activity [1]: 14% | EC50 [2]: 0.174 µM | Activity [7]: 45% | Activity [12]: 5% | EC50 [5]: 0.455 µM | Activity [13]: 11% | EC50 [14]: 0.389 µM | EC50 [6]: 0.054 µM

Nc1c(C(=O)N2CC(F)(F)C2)nnc2c(-c3ncccn3)cccc12
Activity [7]: 4% | Activity [8]: 6%

CN1C(=O)CN=C(c2ccccc2)c2cc(Cl)ccc21
Activity [8]: 177% | Activity [10]: 192% | Activity [4]: 207% | Activity [15]: 153%

Nc1c(C(=O)N2CCC2)nnc2c(-c3ncccn3)cccc12
Activity [7]: 22% | Activity [12]: 5%

CCCNC(=O)c1nnc2c(-c3ncccn3)c(F)ccc2c1N
Activity [7]: 3% | Activity [8]: 31% | Ki [3]: 0.006 µM
